Laboratory results reported in ChEMBL document CHEMBL1122185, “Tricyclics with analgesic and antidepressant activity. 2. [[(Alkylamino)ethyl]thio]dibenzo[b,f]thiepins and 10,11-dihydro derivatives” (1982).
Several values for one entry are separate records, joined by “and”; a condition that tells them apart may be missing. Equal values may be shown once.

How the values were obtained:
Format in all cases: functional
Mus musculus [1] = test: Analgesic activity was determined for delay in response to noxious heat stimuli after intraperitoneal administration in mice, in tail flick assay
Summary of the method: (§1)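 D'Amour-Smith tail-flick method in mice: delay in response to a noxious heat stimulus. Compounds were given in a vehicle of distilled water with a few drops of Tween 80. ED50 was calculated by linear-regression analysis with 95% confidence limits.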

Mus musculus [2] = test: Antidepressant activity was determined to prevent tetrabenazine-induced ptosis(TBZ) after oral administration in mice
Summary of the method: (§2)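 Mouse model measuring prevention of tetrabenazine-induced ptosis, with dosing orally or intraperitoneally. The vehicle was distilled water with a few drops of Tween 80. ED50 values were calculated by linear-regression analysis, with 95% confidence limits in parentheses.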

Mus musculus [3] = test: Analgesic activity was determined for inhibition of phenyl-p-quinone-induced writhing (PQW) after subcutaneous administration in mice; settings: for ED50: sc
Summary of the method: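 Mice were given phenyl-p-quinone to induce writhing, and inhibition of writhing was scored after subcutaneous dosing. The vehicle was distilled water with a few drops of Tween 80. ED50 was obtained by linear regression with 95% confidence limits.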

Rattus norvegicus [4] = test: Antidepressant activity was determined for potentiation of head twitching induced by 5-hydroxytryptophan-(5-HTP) after intraperitoneal administration in pargyline-pretreated rats; settings: ip
Summary of the method: (§3)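 In pargyline-pretreated rats, potentiation of 5-hydroxytryptophan-induced head twitching (stereotypy) was measured after intraperitoneal dosing. The vehicle was distilled water plus a few drops of Tween 80. ED50 was derived by linear regression with 95% confidence limits.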

Mus musculus [5] = test: Antidepressant activity was determined to prevent tetrabenazine-induced ptosis(TBZ) after intraperitoneal administration in mice; settings: ip; summary of the method: as §2
Mus musculus [6] = test: Analgesic activity was determined for delay in response to noxious heat stimuli after subcutaneous administration in mice, in tail flick assay; settings: for ED50: sc; summary of the method: as §1
Mus musculus [7] = test: Antidepressant activity was determined to prevent tetrabenazine-induced ptosis(TBZ) after oral administration in mice.(value in parentheses indicates 95% confidence limits).; summary of the method: as §2
Rattus norvegicus [8] = test: Antidepressant activity was determined for potentiation of head twitching induced by 5-hydroxytryptophan-(5-HTP) after intraperitoneal administration in pargyline-pretreated rats,; settings: ip; summary of the method: as §3
[9] = Mus musculus, po, read-out: ED50

SMILES	ED50 (Mus musculus [2]; [9])	ED50 (Mus musculus [3])	ED50 (Rattus norvegicus [4])	ED50 (Mus musculus [6])	other results
CNCCSC1Cc2ccccc2Sc2ccc(F)cc21 (stereo unspecified)	1.5 mg/kg	2.9 mg/kg	8.1 mg/kg	–	Inhibition (Mus musculus [1]): 60%; ED50 (Mus musculus [5]): 0.28 mg/kg
CN(C)CCSC1=Cc2ccccc2Sc2ccc(F)cc21	–	> 10 mg/kg	> 10 mg/kg	> 25 mg/kg	ED50 (Mus musculus [7]): 3.6 mg/kg
CNCCSC1=Cc2ccccc2Sc2ccc(O)cc21	2 mg/kg	> 10 mg/kg	> 10 mg/kg	> 25 mg/kg	–
CN(C)CCSC1=Cc2ccccc2Sc2ccc(Cl)cc21	3.7 mg/kg	14.6 mg/kg	> 10 mg/kg	> 25 mg/kg	–
CN(C)CCSC1Cc2ccccc2Sc2ccccc21 (stereo unspecified)	–	3.3 mg/kg	> 10 mg/kg	–	Inhibition (Mus musculus [6]): 60%; Inhibition (Mus musculus [2]): 60%
CNCCSC1=Cc2ccccc2Sc2ccc(Cl)cc21	–	12.5 mg/kg	> 10 mg/kg	> 25 mg/kg	–
CN(C)CCSC1Cc2ccccc2Sc2ccc(F)cc21 (stereo unspecified)	1.2 mg/kg	9 mg/kg	–	> 25 mg/kg	ED50 (Rattus norvegicus [8]): > 10 mg/kg; ED50 (Mus musculus [2]): 0.91 mg/kg
CNCCSC1Cc2ccccc2Sc2ccccc21 (stereo unspecified)	8 mg/kg	4.2 mg/kg	> 10 mg/kg	–	Inhibition (Mus musculus [6]): 60%
CN(C)CCSC1Cc2ccccc2Sc2ccc(Cl)cc21 (stereo unspecified)	–	> 10 mg/kg	> 10 mg/kg	> 25 mg/kg	–
CNCCSC1=Cc2ccccc2Sc2ccc(F)cc21	5.2 mg/kg	8.9 mg/kg	> 10 mg/kg	–	Inhibition (Mus musculus [6]): 50%
CNCCSC1Cc2ccccc2Sc2ccc(Cl)cc21 (stereo unspecified)	–	4.4 mg/kg	50 mg/kg	–	ED50 (Mus musculus [1]; ip): 63.6 mg/kg
CN(C)CCSC1=Cc2ccccc2Sc2ccccc21	> 20 mg/kg	–	> 10 mg/kg	> 25 mg/kg	Inhibition (Mus musculus [3]): 64%
CNCCSC1=Cc2ccccc2Sc2ccccc21	–	–	> 10 mg/kg	> 25 mg/kg	ED50 (Mus musculus [7]): 23.9 mg/kg
CC(C)=CCN1CC[C@]2(C)c3cc(O)ccc3C[C@H]1[C@H]2C [(+)-PENTAZOCINE]	–	2.4 mg/kg	–	14.6 mg/kg	–
CN(C)CCCN1c2ccccc2CCc2ccccc21 [IMIPRAMINE]	–	10.7 mg/kg	> 10 mg/kg	> 25 mg/kg	ED50 (Mus musculus [2]): 2.8 mg/kg and 1.3 mg/kg
